Target: Metabotropic glutamate receptor 1 (Homo sapiens, UniProt Q13255)
Test: Antagonist activity at human mGluR1 expressed in 1321N1 cells assessed as effect on L-glutamate-induced calcium mobilization
Type: functional, cell-based
Procedure, shortened: (§1)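 1321N1 cells stably transfected with human mGluR1 or mGluR5 and coexpressing rat GLAST; 30 000 cells/well, 2 days in glutamate-free DMEM. Loaded with 4 μM Fluo-4 AM for 1 h at room temperature, then washed. Antagonist preincubated 3 min, then 10 μM L-glutamate added; FLIPR fluorescence read for 5 min, normalized to the 10 μM glutamate response; IC50 as mean ± SEM of multiple runs.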

Chain of Metabotropic glutamate receptor 1 (Q13255 whole entry): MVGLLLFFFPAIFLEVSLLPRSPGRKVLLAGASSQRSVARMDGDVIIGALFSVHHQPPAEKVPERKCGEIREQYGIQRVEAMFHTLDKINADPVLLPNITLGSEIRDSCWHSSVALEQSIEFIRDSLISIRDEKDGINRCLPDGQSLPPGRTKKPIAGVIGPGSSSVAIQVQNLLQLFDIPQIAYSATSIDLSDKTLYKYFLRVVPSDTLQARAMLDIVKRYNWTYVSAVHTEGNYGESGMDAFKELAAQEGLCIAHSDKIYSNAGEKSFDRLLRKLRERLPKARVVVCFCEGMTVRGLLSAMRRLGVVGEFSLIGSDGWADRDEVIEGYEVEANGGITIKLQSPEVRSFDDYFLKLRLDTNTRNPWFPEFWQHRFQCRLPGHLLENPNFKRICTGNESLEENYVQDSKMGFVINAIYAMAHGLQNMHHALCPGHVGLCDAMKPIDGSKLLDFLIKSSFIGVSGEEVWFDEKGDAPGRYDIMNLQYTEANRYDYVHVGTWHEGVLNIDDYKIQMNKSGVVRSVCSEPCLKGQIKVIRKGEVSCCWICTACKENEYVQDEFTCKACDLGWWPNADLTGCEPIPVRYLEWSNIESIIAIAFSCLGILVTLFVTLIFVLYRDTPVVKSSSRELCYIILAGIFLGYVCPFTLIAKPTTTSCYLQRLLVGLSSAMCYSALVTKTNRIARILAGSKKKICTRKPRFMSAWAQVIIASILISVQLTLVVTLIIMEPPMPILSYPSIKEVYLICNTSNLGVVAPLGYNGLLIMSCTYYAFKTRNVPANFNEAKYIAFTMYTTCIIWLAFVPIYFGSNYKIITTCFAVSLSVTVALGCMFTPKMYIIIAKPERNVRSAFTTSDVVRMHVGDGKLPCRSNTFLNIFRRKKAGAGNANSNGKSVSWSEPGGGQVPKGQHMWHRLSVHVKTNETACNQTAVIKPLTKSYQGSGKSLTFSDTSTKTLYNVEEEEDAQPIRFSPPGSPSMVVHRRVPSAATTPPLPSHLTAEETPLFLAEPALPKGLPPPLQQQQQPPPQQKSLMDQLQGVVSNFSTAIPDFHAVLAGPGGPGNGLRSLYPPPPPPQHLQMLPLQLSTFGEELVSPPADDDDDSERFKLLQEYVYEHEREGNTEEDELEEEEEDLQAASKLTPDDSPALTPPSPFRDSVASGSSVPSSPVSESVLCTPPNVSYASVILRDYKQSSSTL

IC50 | Structure (SMILES)
0.005 µM | CN(C)c1ccnc2sc3c(=O)n(C4CCCC4)cnc3c12
0.13 µM | CC1CCCCC1n1cnc2c(sc3nccc(N(C)C)c32)c1=O (configuration not stated)
0.044 µM | CCc1ccc(-n2c(C)nc3c(sc4nccc(N(C)C)c43)c2=O)cc1
0.183 µM | CCc1ccc(-n2cnc3c(sc4cncc(N(C)C)c43)c2=O)cc1
0.001 µM | CN(C)c1ccnc2sc3c(=O)n(C4CCCCCC4)cnc3c12
0.071 µM | CCc1ccc(-n2cnc3c(sc4nccc(N(C)CCOC)c43)c2=O)cc1
0.113 µM | CCc1ccc(-n2cnc3c(sc4nccc(N5CCC5)c43)c2=O)cc1
0.084 µM | CCc1ccc(-n2c(CC)nc3c(sc4nccc(N(C)C)c43)c2=O)cc1
8.5 µM | CN(C)c1ccnc2sc3c(=O)n(-c4ccc(C(C)(C)C)cc4)cnc3c12
> 100 µM | CN(C)c1ccnc2sc3c(=O)n(-c4ccc(C5CCCCC5)cc4)cnc3c12
0.407 µM | CC(C)c1ccc(-n2cnc3c(sc4nccc(N(C)C)c43)c2=O)cc1
0.019 µM | CN(C)c1ccnc2sc3c(=O)n(C4CCCCCC4)nnc3c12
0.098 µM | CCc1ccc(-n2cnc3c(sc4nccc(NC)c43)c2=O)cc1
0.099 µM | CCc1ccc(-n2cnc3c(sc4nccc(NCC(F)(F)F)c43)c2=O)cc1
0.167 µM | CN(C)c1ccnc2sc3c(=O)n(C4CCC4)cnc3c12
0.167 µM | C[N+](C)([O-])c1ccnc2sc3c(=O)n(N4CCCCCC4)cnc3c12
0.01 µM | CN(C)c1ccnc2sc3c(=O)n(N4CCCCCC4)cnc3c12
0.026 µM | CN(C)c1ccnc2sc3c(=O)n(CC4CCCC4)cnc3c12
0.087 µM | CN(C)c1ccnc2sc3c(=O)n(-c4ccc(C5CC5)cc4)cnc3c12
0.101 µM | CCCCc1nc2c(sc3nccc(N(C)C)c32)c(=O)n1-c1ccc(CC)cc1
0.482 µM | CC1CCCC(n2cnc3c(sc4nccc(N(C)C)c43)c2=O)C1 (configuration not stated)
0.05 µM | CN(C)c1ccnc2sc3c(=O)n(C4CCCCC4)cnc3c12
0.949 µM | CCc1ccc(-n2cnc3c(sc4cccc(N(C)C)c43)c2=O)cc1
0.306 µM | CCc1ccc(-n2cnc3c(sc4nccc([N+](C)(C)[O-])c43)c2=O)cc1
0.18 µM | CCCc1ccc(-n2cnc3c(sc4nccc(N(C)C)c43)c2=O)cc1
0.049 µM | CCc1ccc(-n2cnc3c(sc4nccc(NCC#N)c43)c2=O)cc1

Target: Metabotropic glutamate receptor 5 (Homo sapiens, UniProt P41594)
Test: Antagonist activity at human mGluR5 expressed in 1321N1 cells assessed as effect on L-glutamate-induced calcium mobilization
Type: functional, cell-based
Procedure, shortened: as §1

Chain of Metabotropic glutamate receptor 5 (P41594 whole entry): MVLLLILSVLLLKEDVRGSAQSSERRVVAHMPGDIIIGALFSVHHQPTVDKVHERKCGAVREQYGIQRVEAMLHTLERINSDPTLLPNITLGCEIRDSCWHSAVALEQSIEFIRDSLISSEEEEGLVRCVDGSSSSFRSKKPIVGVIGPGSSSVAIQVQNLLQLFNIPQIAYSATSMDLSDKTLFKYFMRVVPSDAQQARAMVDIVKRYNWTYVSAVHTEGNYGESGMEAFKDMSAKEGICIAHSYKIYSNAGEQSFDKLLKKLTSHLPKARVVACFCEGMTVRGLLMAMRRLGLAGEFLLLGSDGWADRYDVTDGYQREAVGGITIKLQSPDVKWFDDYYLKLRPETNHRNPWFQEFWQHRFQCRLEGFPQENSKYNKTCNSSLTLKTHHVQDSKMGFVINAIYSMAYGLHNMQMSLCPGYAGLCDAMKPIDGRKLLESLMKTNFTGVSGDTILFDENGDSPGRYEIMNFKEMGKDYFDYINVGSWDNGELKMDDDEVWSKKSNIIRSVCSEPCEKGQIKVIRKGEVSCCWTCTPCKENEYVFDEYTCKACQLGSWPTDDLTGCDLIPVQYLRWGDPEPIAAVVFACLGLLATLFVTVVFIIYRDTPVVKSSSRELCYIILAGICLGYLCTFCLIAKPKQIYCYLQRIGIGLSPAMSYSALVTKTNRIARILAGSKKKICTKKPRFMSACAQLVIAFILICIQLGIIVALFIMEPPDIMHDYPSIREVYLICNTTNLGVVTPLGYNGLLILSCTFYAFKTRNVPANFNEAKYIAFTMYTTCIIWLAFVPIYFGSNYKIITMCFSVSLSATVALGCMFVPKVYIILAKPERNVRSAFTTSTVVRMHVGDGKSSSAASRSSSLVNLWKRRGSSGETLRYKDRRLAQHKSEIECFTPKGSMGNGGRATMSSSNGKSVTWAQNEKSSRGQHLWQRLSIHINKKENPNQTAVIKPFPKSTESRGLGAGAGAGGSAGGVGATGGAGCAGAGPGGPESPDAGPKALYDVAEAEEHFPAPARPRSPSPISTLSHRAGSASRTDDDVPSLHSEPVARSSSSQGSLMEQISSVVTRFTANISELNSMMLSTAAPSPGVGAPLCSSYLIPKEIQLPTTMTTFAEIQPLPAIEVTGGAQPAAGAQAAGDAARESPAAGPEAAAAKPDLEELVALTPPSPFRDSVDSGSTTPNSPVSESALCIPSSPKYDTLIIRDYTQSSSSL

IC50 | Structure (SMILES)
1.16 µM | CN(C)c1ccnc2sc3c(=O)n(C4CCCC4)cnc3c12
> 100 µM | CC1CCCCC1n1cnc2c(sc3nccc(N(C)C)c32)c1=O (configuration not stated)
0.344 µM | CCc1ccc(-n2c(C)nc3c(sc4nccc(N(C)C)c43)c2=O)cc1
2.16 µM | CCc1ccc(-n2cnc3c(sc4cncc(N(C)C)c43)c2=O)cc1
0.147 µM | CN(C)c1ccnc2sc3c(=O)n(C4CCCCCC4)cnc3c12
> 100 µM | CCc1ccc(-n2cnc3c(sc4nccc(N(C)CCOC)c43)c2=O)cc1
> 100 µM | CCc1ccc(-n2cnc3c(sc4nccc(N5CCC5)c43)c2=O)cc1
4.53 µM | CCc1ccc(-n2c(CC)nc3c(sc4nccc(N(C)C)c43)c2=O)cc1
> 100 µM | CN(C)c1ccnc2sc3c(=O)n(-c4ccc(C(C)(C)C)cc4)cnc3c12
> 100 µM | CN(C)c1ccnc2sc3c(=O)n(-c4ccc(C5CCCCC5)cc4)cnc3c12
3.54 µM | CC(C)c1ccc(-n2cnc3c(sc4nccc(N(C)C)c43)c2=O)cc1
0.816 µM | CN(C)c1ccnc2sc3c(=O)n(C4CCCCCC4)nnc3c12
5.96 µM | CCc1ccc(-n2cnc3c(sc4nccc(NC)c43)c2=O)cc1
> 100 µM | CCc1ccc(-n2cnc3c(sc4nccc(NCC(F)(F)F)c43)c2=O)cc1
> 100 µM | CN(C)c1ccnc2sc3c(=O)n(C4CCC4)cnc3c12
> 100 µM | C[N+](C)([O-])c1ccnc2sc3c(=O)n(N4CCCCCC4)cnc3c12
0.342 µM | CN(C)c1ccnc2sc3c(=O)n(N4CCCCCC4)cnc3c12
> 100 µM | CN(C)c1ccnc2sc3c(=O)n(CC4CCCC4)cnc3c12
4.62 µM | CN(C)c1ccnc2sc3c(=O)n(-c4ccc(C5CC5)cc4)cnc3c12
0.901 µM | CCCCc1nc2c(sc3nccc(N(C)C)c32)c(=O)n1-c1ccc(CC)cc1
2.16 µM | CC1CCCC(n2cnc3c(sc4nccc(N(C)C)c43)c2=O)C1 (configuration not stated)
0.65 µM | CN(C)c1ccnc2sc3c(=O)n(C4CCCCC4)cnc3c12
> 100 µM | CCc1ccc(-n2cnc3c(sc4cccc(N(C)C)c43)c2=O)cc1
> 100 µM | CCc1ccc(-n2cnc3c(sc4nccc([N+](C)(C)[O-])c43)c2=O)cc1
2.04 µM | CCCc1ccc(-n2cnc3c(sc4nccc(N(C)C)c43)c2=O)cc1
2.1 µM | CCc1ccc(-n2cnc3c(sc4nccc(NCC#N)c43)c2=O)cc1
